Bioassay records as filed in PubChem BioAssay.
OPRM1-OPRD1 ag = OPRM1-OPRD1 heterodimerization agonism; P35372+P41143; cells, luminescence; activation, % at 9.3 µM; 340,000 compounds, 0.3% hits
Target sequence (P35372 whole entry, looked up): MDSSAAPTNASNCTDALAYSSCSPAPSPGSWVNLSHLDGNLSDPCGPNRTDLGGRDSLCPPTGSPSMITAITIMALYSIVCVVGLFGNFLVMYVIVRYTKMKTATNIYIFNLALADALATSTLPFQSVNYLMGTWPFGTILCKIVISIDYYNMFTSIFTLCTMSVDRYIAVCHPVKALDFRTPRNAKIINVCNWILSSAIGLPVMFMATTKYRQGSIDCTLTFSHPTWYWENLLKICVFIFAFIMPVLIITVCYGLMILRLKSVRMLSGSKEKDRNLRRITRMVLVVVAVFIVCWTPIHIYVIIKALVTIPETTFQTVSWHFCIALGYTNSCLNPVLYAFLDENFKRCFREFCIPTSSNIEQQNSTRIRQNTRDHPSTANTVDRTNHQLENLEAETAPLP
Target sequence (P41143 whole entry, looked up): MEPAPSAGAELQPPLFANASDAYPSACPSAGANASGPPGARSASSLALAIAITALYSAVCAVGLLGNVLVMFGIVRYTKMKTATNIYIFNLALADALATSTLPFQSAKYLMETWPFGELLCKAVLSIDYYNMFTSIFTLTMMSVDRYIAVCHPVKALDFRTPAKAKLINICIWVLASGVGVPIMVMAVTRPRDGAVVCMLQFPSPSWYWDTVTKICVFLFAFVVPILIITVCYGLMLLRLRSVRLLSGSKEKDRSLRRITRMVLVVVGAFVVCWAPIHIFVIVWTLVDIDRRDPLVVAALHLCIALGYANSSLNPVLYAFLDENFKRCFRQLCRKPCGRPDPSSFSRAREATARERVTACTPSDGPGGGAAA
HTR5A ag = counter-screen for OPRM1-OPRD1 agonists: human HTR5A agonism; P47898; 340,000 compounds, 0.61% hits; HTR5A agonist assay, luminescence, cell-based; AID 504692; activation, % at 9.3 µM; in the data active = activation mostly above about 9.5%, no sharp cut-off; inactive = mostly below about 7.6%
Lipid droplet = hepatic lipid droplet formation modulation | AML12 mouse hepatocytes, oleate lipid droplets, BODIPY imaging | inhibition, % at 6.5 µM | 240,000 compounds, 0.4% hits;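 active = lipid droplet intensity inhibited by at least 50%, with more than 500 cells counted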
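Material – mouse AML12 hepatocyte cell line, fixed after treatment · Compound dosing – one dose, 6.5 µM compound · Times – compound with oleate, overnight · Measured by – Image-based BODIPY and DAPI two-channel analysis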
MOR-DOR inv ag = inverse agonists of human mu-delta opioid receptor heterodimerization; P35372+P41143; cell-based MOR-DOR heterodimer luminescence, inverse agonism; inhibition, % at 9.3 µM; 340,000 compounds, 0.21% hits; in the data active = inhibition above about 22%, passing the limit was not always enough
HTR5A inv ctr = counter-screen for OPRM1-OPRD1 inverse agonists: human HTR5A inverse agonism; HTR5A cell line, luminescence; 340,000 compounds, 0.083% hits; AID 504634; inhibition, % at 9.3 µM; in the data active = inhibition mostly above about 23%, no sharp cut-off; inactive = mostly below about 18%
MOR-DOR ag conf = OPRM1-OPRD1 heterodimer agonism, confirmation. AID 504904. activation, % at 9.3 µM. 830 compounds, 45% hits. shares compounds with OPRM1-OPRD1 ag. cells, MOR-DOR heterodimerization, luminescence complementation
HTR5A ag ctr2 = counter-screen for OPRM1-OPRD1 agonists: human HTR5A agonism; shares compounds with OPRM1-OPRD1 ag; HTR5A agonist counterscreen, cell luminescence; activation, % at 9.3 µM; 830 compounds, 8% hits; in the data active = activation above about 17%
Hits are given with their value; . = inactive; / = not tested or not shown. The list is not random: actives were taken first. Their share in the collection is about 1.4%. Cut-off read from the data, not from the text of the source, unless noted: active = activation above about 18%; inactive = the rest.

SMILES	OPRM1-OPRD1 ag	HTR5A ag	Lipid droplet	MOR-DOR inv ag	HTR5A inv ctr	MOR-DOR ag conf	HTR5A ag ctr2
CCN=c1scc(-c2cccs2)n1/N=C/c1cc(OC)ccc1O	.	.	.	.	.	/	/
COc1ccc(NC(=O)c2cc3c(=O)n(C)c4ccccc4c3s2)cc1OC	.	.	.	.	.	/	/
CCCC(=O)Nc1ccc(-c2csc(N/N=C\c3ccncc3)n2)cc1	.	.	.	.	.	/	/
Cc1ccc(-n2cc(CNC(C)c3cnn(C)c3)c(-c3ccc(F)cc3)n2)cc1 (stereo not given)	366	.	.	.	.	440	.
Cc1ccc(NC(=S)NCc2ccco2)c(C)c1	.	.	.	.	.	/	/
CCC1Nc2ncnc(N3CCOCC3)c2N(Cc2ccc(OC)cc2)C1=O (stereo not given)	.	.	/	.	.	/	/
Cc1ccc2oc(C(=O)N(Cc3ccccc3)C3CCS(=O)(=O)C3)c(C)c2c1 (stereo not given)	19.8	.	.	.	.	.	.
O=C(Nc1ccc(Br)cc1)c1cc([N+](=O)[O-])cc([N+](=O)[O-])c1	22	.	.	.	.	.	.
Cc1cccc(NC(=O)CCCN=C2NS(=O)(=O)c3ccccc32)c1C	.	.	/	.	.	/	/
Cc1ccc(-n2cc(CNCCCn3ccnc3C)c(-c3ccc(F)cc3)n2)cc1	.	.	.	.	.	/	/
O=C(c1ccccn1)N(Cc1cccs1)C1(C(=O)NC2CCCCC2)CCCCC1	28	.	.	.	.	.	.
COC(=O)C1CCN(Cc2cn(-c3ccccc3)nc2-c2ccc3c(c2)OCO3)CC1	51	.	.	.	.	.	.
O=S(=O)(NC1=NCCC1)c1cccc(NS(=O)(=O)c2ccc(OC(F)(F)F)cc2)c1	.	.	.	.	.	/	/
O=C(COC(=O)C1CCCCC1)Nc1cccc(F)c1	.	.	/	.	.	/	/
Cc1cc(/C=C2\SC(=S)N(C)C2=O)c(C)n1-c1cccc(O)c1	30	.	.	.	.	.	.
COc1ccc(-c2nn(-c3ccccc3C)cc2CNC(C)c2cn(C)nc2C)cc1F (stereo not given)	163	.	.	.	.	23	.
O=S(=O)(NCCSc1nnc(-c2ccco2)n1-c1ccccc1)c1ccccc1	19	.	/	.	.	.	.
CCOC(=O)C1(CC2CCCCO2)CCN(Cc2cc3ccccc3[nH]2)CC1 (stereo not given)	307.1	.	.	.	.	.	.
CN=c1scc(-c2ccccc2F)n1/N=C/c1ccc(O)c(O)c1O	18	.	.	.	.	.	.
O=C(CSc1cc(Cl)ccc1Cl)NC1CCCC1	.	.	.	.	.	/	/
CCC(C)[C@H](NC(=O)NCc1ccc(S(N)(=O)=O)cc1)C(=O)O (stereo not given in full)	.	.	.	.	.	/	/
CN1C2C=C(N(CCc3c[nH]c4ccccc34)C(=O)c3ccc(Cl)cc3)CC1CC2 (stereo not given)	100	.	/	.	.	138	.
CCCCCCCCCCOC(=O)Cn1c(COc2ccc(Cl)cc2)[n+](C)c2ccccc21	18	.	.	.	.	24	.
Cc1ccc(C)c(-n2cc(CNCCCn3cccn3)c(-c3ccccc3)n2)c1	242.7	.	.	.	.	218.2	.
COc1cc(/C=C\C(=O)NCc2ccc3[nH]c(C)cc3c2)cc(OC)c1OC	.	.	.	.	.	/	/
SMILES	OPRM1-OPRD1 ag	HTR5A ag	Lipid droplet	MOR-DOR inv ag	HTR5A inv ctr	MOR-DOR ag conf	HTR5A ag ctr2
N=C(N)SCc1cn(-c2ccccc2)nc1-c1ccc(Br)cc1	20.0	.	.	.	.	.	.
CCCC(C)C(=O)Nc1ncc(S(=O)(=O)c2ccc([N+](=O)[O-])cc2)s1 (stereo not given)	21	.	.	.	.	.	.
Oc1cccc(C(=S)N2CCC(Cc3ccccc3)CC2)c1	.	.	.	.	.	/	/
O=C(COC(=O)CC1CCCC1)Nc1cccc(F)c1	323.3	.	/	.	.	.	.
CC(=O)c1ccc(NC(=O)Nc2ccc3c(c2)N(C)C(=O)CS3)cc1	50.2	.	.	.	.	119.6	.
O=S(=O)(Nc1ccc(-n2cnnn2)cc1)c1cccc(Cl)c1	.	.	/	.	.	/	/
C/C=C(\C)C(=O)N1CCC(C(=O)c2ccccc2)CC1	.	.	.	.	.	/	/
CCN(CC)CCC(O)(c1ccc2c(c1)OCO2)c1cc(OC)c(OC)c(OC)c1 (stereo not given)	.	.	/	.	.	/	/
Cc1ccc2nc(SC(C(=O)Nc3ccc(F)cc3)c3ccccc3)[nH]c2c1 (stereo not given)	24	.	.	.	.	454	.
COc1cccc2c1C(=O)C=C(C)C2=O	.	.	.	.	.	/	/
O=C(Nc1ccc(C(F)(F)F)cc1[N+](=O)[O-])O[C@H]1[C@H](Cc2ccccc2)NS(=O)(=O)[C@H]2C[C@@H]3C=C[C@]12O3	18	.	/	.	.	.	.
Nc1cc(=O)[nH]c(SCC(=O)c2ccc(F)cc2)n1	.	.	/	.	.	/	/
CC(=O)Nc1ccc(NC(=O)c2cc([N+](=O)[O-])cc([N+](=O)[O-])c2)cc1	.	.	.	.	.	/	/
Cc1ccccc1OCC(O)Cn1c(=N)n(Cc2ccccc2)c2ccccc21 (stereo not given)	31	.	.	.	.	53	.
CC(C)C1NC(=S)N(Cc2ccccc2)C1=O (stereo not given)	.	.	/	.	.	/	/
CN(Cc1ccco1)C(=O)CSc1nc(C2CC2)n(-c2ccccc2)n1	.	.	/	.	.	/	/
CC(=O)C1CCC2C3CC=C4CC(SC(=N)N)CCC4(C)C3CCC12C (stereo not given)	42	.	/	.	.	79	.
Cn1nccc1C(=O)c1ccc(Cl)cc1	.	.	/	.	.	/	/
C=C(C)COc1ccc(-c2n[nH]c(C)c2-c2ccc(OC)cc2)c(O)c1	29.6	.	/	.	.	.	.
COc1ccccc1NS(=O)(=O)c1ccc(C)c(C(=O)NC2CCN(Cc3ccccc3)CC2)c1	.	.	/	.	.	/	/
CCOC(=O)CN1C(=O)N[C@@H](c2cccc(F)c2)C(C(=O)OC)=C1C	.	.	/	.	.	/	/
Cc1ccc2c(c1)N(C(C)C(=O)NCc1ccc3c(c1)OCO3)C(=O)CO2 (stereo not given)	.	.	.	.	.	/	/
